Assay results: ChEMBL document CHEMBL4396889, “From Inhibition to Degradation: Targeting the Antiapoptotic Protein Myeloid Cell Leukemia 1 (MCL1)” (J Med Chem, 2019)
Calls of active or inactive are those of the source. The calls are words filed in the database; no cut-off is given here.

How the values were obtained:
[1] = biological target: T1, Protein cereblon/Induced myeloid leukemia cell differentiation protein Mcl-1 (Homo sapiens) (UniProt Q07820+Q96SW2); assay: Protac activity at Cereblon/MCL1 in human OPM2 cells assessed as protein abundance at 500 nM after 48 hrs by immunoblot analysis relative to control; type: cell-based
T1 sequence (Q07820 whole entry, looked up, canonical isoform): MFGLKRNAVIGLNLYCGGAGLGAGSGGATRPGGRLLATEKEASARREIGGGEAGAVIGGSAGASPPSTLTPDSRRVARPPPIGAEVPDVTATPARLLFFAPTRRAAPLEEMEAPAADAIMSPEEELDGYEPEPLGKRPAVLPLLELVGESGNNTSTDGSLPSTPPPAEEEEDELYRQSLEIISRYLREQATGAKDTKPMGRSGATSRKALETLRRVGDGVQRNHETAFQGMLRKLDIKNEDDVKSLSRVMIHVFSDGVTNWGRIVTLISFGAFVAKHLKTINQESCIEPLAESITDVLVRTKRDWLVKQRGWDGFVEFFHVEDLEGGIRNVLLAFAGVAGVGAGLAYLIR
T1 sequence (Q96SW2 whole entry, looked up, canonical isoform): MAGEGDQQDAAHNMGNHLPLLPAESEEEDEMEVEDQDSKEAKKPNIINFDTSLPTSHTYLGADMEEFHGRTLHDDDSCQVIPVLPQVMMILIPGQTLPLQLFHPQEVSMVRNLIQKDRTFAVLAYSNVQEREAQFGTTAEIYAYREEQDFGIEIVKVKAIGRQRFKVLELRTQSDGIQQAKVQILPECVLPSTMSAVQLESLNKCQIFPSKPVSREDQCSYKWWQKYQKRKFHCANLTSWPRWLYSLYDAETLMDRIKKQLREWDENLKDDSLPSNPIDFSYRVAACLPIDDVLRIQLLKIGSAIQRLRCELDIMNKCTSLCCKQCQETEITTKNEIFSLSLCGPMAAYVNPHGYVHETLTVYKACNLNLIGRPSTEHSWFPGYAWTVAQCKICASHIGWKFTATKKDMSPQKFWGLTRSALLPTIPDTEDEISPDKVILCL
How it was run: (§1)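 OPM2 multiple myeloma cells, wild type or CRBN-knockout, were treated for 48 h with degrader or DMSO vehicle. MCL1 long and short isoforms were detected by immunoblot and levels compared with DMSO controls.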

[2] = biological target: T1, Protein cereblon/Induced myeloid leukemia cell differentiation protein Mcl-1 (Homo sapiens); assay: Protac activity at Cereblon/MCL1 in human OPM2 cells assessed as protein abundance at 100 nM after 48 hrs by immunoblot analysis relative to control; type: cell-based; how it was run: as §1
[3] = biological target: T1, Protein cereblon/Induced myeloid leukemia cell differentiation protein Mcl-1 (Homo sapiens); assay: Protac activity at Cereblon/MCL1 in human OPM2 cell lysate assessed as induction of MCL1 polyubiquitination incubated for 3 hrs by SDS-PAGE/immunoblot analysis; type: subcellular
How it was run: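 In vitro ubiquitinylation reactions; the target (MCL1 or BRD4) was then immunoprecipitated and the immunoprecipitate immunoblotted for ubiquitin.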

[4] = biological target: T1, Protein cereblon/Induced myeloid leukemia cell differentiation protein Mcl-1 (Homo sapiens); assay: Protac activity at Cereblon/MCL1 long isoform in wild type human OPM2 cells assessed as protein abundance at 50 nM after 48 hrs by immunoblot analysis relative to control; type: cell-based; how it was run: as §1
[5] = biological target: T1, Protein cereblon/Induced myeloid leukemia cell differentiation protein Mcl-1 (Homo sapiens); assay: Protac activity at Cereblon/MCL1 short isoform in wild type human OPM2 cells assessed as MCL1 short isoform abundance at 50 nM after 48 hrs by immunoblot analysis relative to control; type: cell-based
How it was run: (§2)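 OPM2 wild-type cells, run alongside the CRBN-/- line, were treated for 48 h with compound or DMSO. The MCL1 long and short isoforms were then measured by immunoblot against the DMSO control.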

[6] = biological target: T1, Protein cereblon/Induced myeloid leukemia cell differentiation protein Mcl-1 (Homo sapiens); assay: Protac activity at Cereblon/MCL1 short isoform in wild type human OPM2 cells assessed as MCL1 short isoform abundance at 250 nM after 48 hrs by immunoblot analysis relative to control; type: cell-based; how it was run: as §2
[7] = biological target: T2, Induced myeloid leukemia cell differentiation protein Mcl-1 (Homo sapiens, UniProt Q07820); assay: Induction of MCL1 long isoform degradation in CRBN-/- human OPM2 cells assessed as protein abundance at 100 nM after 48 hrs by immunoblot analysis relative to control; type: cell-based; how it was run: as §1
T2 sequence (Q07820 whole entry, canonical isoform): as the sequence (Q07820 whole entry, looked up, canonical isoform) above

[8] = biological target: T2, Induced myeloid leukemia cell differentiation protein Mcl-1; assay: Induction of MCL1 long isoform degradation in CRBN-/- human OPM2 cells assessed as protein abundance at 250 nM after 48 hrs by immunoblot analysis relative to control; type: cell-based; how it was run: as §1
[9] = biological target: T2, Induced myeloid leukemia cell differentiation protein Mcl-1; assay: Induction of MCL1 long isoform degradation in CRBN-/- human OPM2 cells assessed as protein abundance at 500 nM after 48 hrs by immunoblot analysis relative to control; type: cell-based; how it was run: as §1
[10] = biological target: T2, Induced myeloid leukemia cell differentiation protein Mcl-1; assay: Induction of MCL1 short isoform degradation in CRBN-/- human OPM2 cells assessed as protein abundance at 250 nM after 48 hrs by immunoblot analysis relative to control; type: cell-based; how it was run: as §1
OPM-2 [11] = assay: Induction of apoptosis in wild type human OPM2 cells assessed as cleaved caspase-3 at 50 nM after 24 hrs in presence of 1% FBS by immunoblot analysis (reference value: 95%); type: functional
OPM-2 [12] = assay: Induction of apoptosis in wild type human OPM2 cells assessed as cleaved caspase-3 at 100 nM after 24 hrs in presence of 1% FBS by immunoblot analysis (reference value: 91%); type: functional
OPM-2 [13] = assay: Induction of apoptosis in wild type human OPM2 cells assessed as cleaved caspase-3 at 250 nM after 24 hrs in presence of 1% FBS by immunoblot analysis (reference value: 92%); type: functional
OPM-2 [14] = assay: Induction of apoptosis in wild type human OPM2 cells assessed as cleaved caspase-3 at 500 nM after 24 hrs in presence of 1% FBS by immunoblot analysis (reference value: 80%); type: functional
[15] = Half-life in human liver microsome pre-incubated for 10 mins followed by addition of NADPH regenerating system after 5 to 60 mins by LC/MS/MS analysis; type: ADME; conditions: liver microsomes
[16] = biological target: T1, Protein cereblon/Induced myeloid leukemia cell differentiation protein Mcl-1 (Homo sapiens); assay: Protac activity at Cereblon/MCL1 long isoform in human OPM2 cells assessed as MCL1 long isoform level at 300 nM pre-incubated for 72 hrs followed by cycloheximide addition and measured after 120 mins by immunoblot analysis (reference value: 58%); type: cell-based
How it was run: (§3)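 Cycloheximide chase: cells were treated for 72 h with DMSO or degrader, with cycloheximide added for the final 30, 60 or 120 min. OPM2 and MM1.S cells were used, and wild-type OPM2 was compared with OPM2 CRBN-/- at 60 and 120 min. MCL1 was detected by immunoblot.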

[17] = biological target: T1, Protein cereblon/Induced myeloid leukemia cell differentiation protein Mcl-1 (Homo sapiens); assay: Protac activity at Cereblon/MCL1 short isoform in human MM1S cells assessed as MCL1 short isoform level at 300 nM pre-incubated for 72 hrs followed by cycloheximide addition and measured after 30 mins by immunoblot analysis (reference value: 100%); type: cell-based; how it was run: as §3
[18] = biological target: T1, Protein cereblon/Induced myeloid leukemia cell differentiation protein Mcl-1 (Homo sapiens); assay: Protac activity at Cereblon/MCL1 long isoform in human MM1S cells assessed as MCL1 long isoform level at 300 nM pre-incubated for 72 hrs followed by cycloheximide addition and measured after 60 mins by immunoblot analysis (reference value: 82%); type: cell-based; how it was run: as §3
[19] = biological target: T1, Protein cereblon/Induced myeloid leukemia cell differentiation protein Mcl-1 (Homo sapiens); assay: Protac activity at Cereblon/MCL1 long isoform in wild type human OPM2 cells assessed as MCL1 long isoform level at 300 nM pre-incubated for 72 hrs followed by cycloheximide addition and measured after 120 mins by immunoblot analysis (reference value: 53%); type: cell-based; how it was run: as §3
[20] = biological target: T1, Protein cereblon/Induced myeloid leukemia cell differentiation protein Mcl-1 (Homo sapiens); assay: Protac activity at Cereblon/MCL1 short isoform in wild type human OPM2 cells assessed as MCL1 short isoform level at 300 nM pre-incubated for 72 hrs followed by cycloheximide addition and measured after 60 mins by immunoblot analysis (reference value: 64%); type: cell-based
How it was run: (§4)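 OPM2 wild-type and OPM2 CRBN-/- cells were treated for 72 h with compound or DMSO, with cycloheximide present for the final 60 or 120 min. MCL1 was detected by immunoblot.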

[21] = biological target: T1, Protein cereblon/Induced myeloid leukemia cell differentiation protein Mcl-1 (Homo sapiens); assay: Protac activity at Cereblon/MCL1 short isoform in wild type human OPM2 cells assessed as MCL1 short isoform level at 300 nM pre-incubated for 72 hrs followed by cycloheximide addition and measured after 120 mins by immunoblot analysis (reference value: 14%); type: cell-based; how it was run: as §4
[22] = biological target: T2, Induced myeloid leukemia cell differentiation protein Mcl-1; assay: Induction of MCL1 long isoform degradation in CRBN-/- human OPM2 cells assessed as protein abundance at 300 nM pre-incubated for 72 hrs followed by cycloheximide addition and measured after 120 mins by immunoblot analysis (reference value: 37%); type: cell-based; how it was run: as §3
[23] = biological target: T2, Induced myeloid leukemia cell differentiation protein Mcl-1; assay: Induction of MCL1 short isoform degradation in CRBN-/- human OPM2 cells assessed as protein abundance at 300 nM pre-incubated for 72 hrs followed by cycloheximide addition and measured after 120 mins by immunoblot analysis (reference value: 16%); type: cell-based; how it was run: as §3
OPM-2 [24] = assay: Cytotoxicity against CRBN-/- human OPM2 cells assessed as reduction in cell viability at 50 to 10000 nM after 48 hrs by CellTiter-96 Cell Viability Assay; type: cell-based; conditions: opm-2, 48 h, 10 µM
[25] = biological target: T1, Protein cereblon/Induced myeloid leukemia cell differentiation protein Mcl-1 (Homo sapiens); assay: Protac activity at Cereblon/MCL1 long isoform in human OPM2 cells assessed as MCL1 long isoform abundance at 50 nM after 24 hrs by immunoblot analysis relative to control; type: cell-based
[26] = biological target: T1, Protein cereblon/Induced myeloid leukemia cell differentiation protein Mcl-1 (Homo sapiens); assay: Protac activity at Cereblon/MCL1 long isoform in human OPM2 cells assessed as MCL1 long isoform abundance at 100 nM after 24 hrs by immunoblot analysis relative to control; type: cell-based
[27] = biological target: T1, Protein cereblon/Induced myeloid leukemia cell differentiation protein Mcl-1 (Homo sapiens); assay: Protac activity at Cereblon/MCL1 long isoform in human OPM2 cells assessed as MCL1 long isoform abundance at 250 nM after 24 hrs by immunoblot analysis relative to control; type: cell-based
[28] = biological target: T1, Protein cereblon/Induced myeloid leukemia cell differentiation protein Mcl-1 (Homo sapiens); assay: Protac activity at Cereblon/MCL1 short isoform in human OPM2 cells assessed as MCL1 short isoform abundance at 250 nM after 24 hrs by immunoblot analysis relative to control; type: cell-based

With `Cc1nn(C)c(COc2ccc(N3CCN(S(=O)(=O)N(C)C)CC3)cc2)c1-c1cccc2c(CCCOc3cccc4ccccc34)c(C(=O)O)n(CCN3CCN(C(=O)COc4cccc5c4C(=O)N(C4CCC(=O)NC4=O)C5=O)CC3)c12` (stereo not drawn) the Activity [1] was 58%, the Activity [2] was 63% and the Activity [3] was “Active”. For the same molecule, the Activity [4] was 100%, the Activity [5] was 79% and the Activity [6] was 47%. It also gave an Activity [7] of 90%, an Activity [8] of 85% and an Activity [9] of 100%. The Activity [10] was 97%, the Activity (OPM-2 [11]) was 85% and the Activity (OPM-2 [12]) was 143%. It also gave an Activity (OPM-2 [13]) of 197%, an Activity (OPM-2 [14]) of 326% and a half-life [15] of 20.6 min. The Activity [16] was 24%, the Activity [17] was 74% and the Activity [18] was 58%. For the same molecule, the Activity [19] was 16%, the Activity [20] was 14% and the Activity [21] was 2%. The Activity [22] was 39%, the Activity [23] was 25% and the Activity (OPM-2 [24]) was “Toxic”. For the same molecule, the Activity [25] was 97%, the Activity [26] was 77% and the Activity [27] was 73%. It also gave an Activity [28] of 49%.
